Measurements: ChEMBL document CHEMBL1287747, “Highly active antimycobacterial derivatives of benzoxazine” (2010)
Values after ≈ are worked out from the molar mass of the structure shown.

Assays:
Assay type in all cases: functional
Mycobacterium kansasii [1] = experiment: Antimycobacterial activity against Mycobacterium kansasii 6509/96 after 21 days by microdilution method; conditions: 6509/96, 504 h
Procedure, shortened: (§1)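 Clinical isolate that, unlike the standard strain, is not isoniazid-resistant. Tested by dilution micromethod in Šula semisynthetic medium, with compounds added in DMSO at final 1000 down to 0.25 µmol/L in twofold steps. Löwenstein-Jensen plate used as inoculum sterility and growth control. Incubated at 37 °C and read at 14 and 21 days. MIC is the lowest concentration inhibiting growth.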

[2] = system: Mycobacterium tuberculosis; experiment: Antimycobacterial activity against Mycobacterium tuberculosis CNCTC My 331/88 after 14 days by microdilution method; conditions: CNCTC My 331/88, 336 h
Procedure, shortened: (§2)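 Strains from the Czech National Collection of Type Cultures, tested by dilution micromethod in Šula semisynthetic medium. Incubated at 37 °C and read at 14 and 21 days. MIC is the lowest concentration inhibiting growth.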

Mycobacterium kansasii [3] = experiment: Antimycobacterial activity against Mycobacterium kansasii 6509/96 after 14 days by microdilution method; conditions: 6509/96, 336 h; procedure, shortened: as §1
Mycobacterium avium [4] = experiment: Antimycobacterial activity against Mycobacterium avium CNCTC My 330/88 after 21 days by microdilution method; conditions: CNCTC My 330/88, 504 h; procedure, shortened: as §2
Mycobacterium kansasii [5] = experiment: Antimycobacterial activity against Mycobacterium kansasii CNCTC My 235/80 after 14 days by microdilution method; conditions: CNCTC My 235/80, 336 h; procedure, shortened: as §2
[6] = system: Mycobacterium tuberculosis; experiment: Antimycobacterial activity against Mycobacterium tuberculosis CNCTC My 331/88 after 21 days by microdilution method; conditions: CNCTC My 331/88, 504 h; procedure, shortened: as §2
Mycobacterium kansasii [7] = experiment: Antimycobacterial activity against Mycobacterium kansasii CNCTC My 235/80 after 21 days by microdilution method; conditions: CNCTC My 235/80, 504 h; procedure, shortened: as §2
Mycobacterium avium [8] = experiment: Antimycobacterial activity against Mycobacterium avium CNCTC My 330/88 after 14 days by microdilution method; conditions: CNCTC My 330/88, 336 h; procedure, shortened: as §2

**Q.** Which results are given for `CCC(C)c1ccc(-n2c(=S)oc3cc(Cl)ccc3c2=S)cc1` (stereo not drawn)?
**A.** MIC (Mycobacterium kansasii [1]): 2 µM (≈ 0.724 µg/mL); MIC [2]: 1 µM (≈ 0.362 µg/mL); MIC (Mycobacterium kansasii [3]): 1 µM (≈ 0.362 µg/mL); MIC (Mycobacterium avium [4]): 8 µM (≈ 2.9 µg/mL); MIC (Mycobacterium kansasii [5]): 4 µM (≈ 1.45 µg/mL); MIC [6]: 1 µM (≈ 0.362 µg/mL); MIC (Mycobacterium kansasii [7]): 8 µM (≈ 2.9 µg/mL); MIC (Mycobacterium avium [8]): 4 µM (≈ 1.45 µg/mL)

**Q.** For `CCCCc1ccc(-n2c(=S)oc3ccc(Cl)cc3c2=S)cc1`, which MIC (Mycobacterium kansasii [1]) is on record?
**A.** 8 µM (≈ 2.9 µg/mL)

**Q.** And the MIC [2]?
**A.** 2 µM (≈ 0.724 µg/mL)

**Q.** And the MIC (Mycobacterium kansasii [3])?
**A.** 8 µM (≈ 2.9 µg/mL)

**Q.** And the MIC (Mycobacterium avium [4])?
**A.** 16 µM (≈ 5.79 µg/mL)

**Q.** What about the MIC (Mycobacterium kansasii [5]) of the same molecule?
**A.** 8 µM (≈ 2.9 µg/mL)

**Q.** And the MIC [6]?
**A.** 4 µM (≈ 1.45 µg/mL)

**Q.** And the MIC (Mycobacterium kansasii [7])?
**A.** 8 µM (≈ 2.9 µg/mL)

**Q.** What about the MIC (Mycobacterium avium [8]) of the same molecule?
**A.** 8 µM (≈ 2.9 µg/mL)

**Q.** With `CC(C)c1ccc(-n2c(=O)oc3ccc(Br)cc3c2=O)cc1` as the molecule, how does the MIC (Mycobacterium kansasii [1]) read?
**A.** 8 µM (≈ 2.88 µg/mL)

**Q.** And the MIC [2]?
**A.** 2 µM (≈ 0.72 µg/mL)

**Q.** And the MIC (Mycobacterium kansasii [3])?
**A.** 4 µM (≈ 1.44 µg/mL)

**Q.** And the MIC (Mycobacterium avium [4])?
**A.** 16 µM (≈ 5.76 µg/mL)

**Q.** What about the MIC (Mycobacterium kansasii [5]) of the same molecule?
**A.** 8 µM (≈ 2.88 µg/mL)

**Q.** And the MIC [6]?
**A.** 4 µM (≈ 1.44 µg/mL)

**Q.** And the MIC (Mycobacterium kansasii [7])?
**A.** 8 µM (≈ 2.88 µg/mL)

**Q.** And the MIC (Mycobacterium avium [8])?
**A.** 8 µM (≈ 2.88 µg/mL)

**Q.** For `CC(C)c1ccc(-n2c(=O)oc3ccc(Cl)cc3c2=O)cc1`, which MIC (Mycobacterium kansasii [1]) is on record?
**A.** 16 µM (≈ 5.05 µg/mL)

**Q.** What about the MIC [2] of the same molecule?
**A.** 4 µM (≈ 1.26 µg/mL)

**Q.** What about the MIC (Mycobacterium kansasii [3]) of the same molecule?
**A.** 8 µM (≈ 2.53 µg/mL)

**Q.** What about the MIC (Mycobacterium avium [4]) of the same molecule?
**A.** 32 µM (≈ 10.1 µg/mL)

**Q.** What about the MIC (Mycobacterium kansasii [5]) of the same molecule?
**A.** 8 µM (≈ 2.53 µg/mL)

**Q.** And the MIC [6]?
**A.** 8 µM (≈ 2.53 µg/mL)

**Q.** What about the MIC (Mycobacterium kansasii [7]) of the same molecule?
**A.** 16 µM (≈ 5.05 µg/mL)

**Q.** And the MIC (Mycobacterium avium [8])?
**A.** 32 µM (≈ 10.1 µg/mL)

**Q.** With `CC(C)c1ccc(-n2c(=O)oc3cc(Cl)ccc3c2=O)cc1` as the molecule, how does the MIC (Mycobacterium kansasii [1]) read?
**A.** 8 µM (≈ 2.53 µg/mL)

**Q.** And the MIC [2]?
**A.** 4 µM (≈ 1.26 µg/mL)

**Q.** And the MIC (Mycobacterium kansasii [3])?
**A.** 8 µM (≈ 2.53 µg/mL)

**Q.** What about the MIC (Mycobacterium avium [4]) of the same molecule?
**A.** 16 µM (≈ 5.05 µg/mL)

**Q.** What about the MIC (Mycobacterium kansasii [5]) of the same molecule?
**A.** 8 µM (≈ 2.53 µg/mL)

**Q.** What about the MIC [6] of the same molecule?
**A.** 4 µM (≈ 1.26 µg/mL)

**Q.** What about the MIC (Mycobacterium kansasii [7]) of the same molecule?
**A.** 16 µM (≈ 5.05 µg/mL)

**Q.** What about the MIC (Mycobacterium avium [8]) of the same molecule?
**A.** 8 µM (≈ 2.53 µg/mL)

**Q.** How did the MIC (Mycobacterium kansasii [1]) turn out when `CCC(C)c1ccc(-n2c(=O)oc3ccc(Br)cc3c2=O)cc1` (stereo not drawn) was run?
**A.** 16 µM (≈ 5.99 µg/mL)

**Q.** And the MIC [2]?
**A.** 4 µM (≈ 1.5 µg/mL)

**Q.** And the MIC (Mycobacterium kansasii [3])?
**A.** 8 µM (≈ 2.99 µg/mL)

**Q.** What about the MIC (Mycobacterium avium [4]) of the same molecule?
**A.** 32 µM (≈ 12 µg/mL)

**Q.** What about the MIC (Mycobacterium kansasii [5]) of the same molecule?
**A.** 8 µM (≈ 2.99 µg/mL)

**Q.** And the MIC [6]?
**A.** 8 µM (≈ 2.99 µg/mL)

**Q.** And the MIC (Mycobacterium kansasii [7])?
**A.** 8 µM (≈ 2.99 µg/mL)

**Q.** And the MIC (Mycobacterium avium [8])?
**A.** 16 µM (≈ 5.99 µg/mL)

**Q.** With `CCC(C)c1ccc(-n2c(=O)oc3ccc(Cl)cc3c2=O)cc1` (stereo not drawn) as the molecule, how does the MIC (Mycobacterium kansasii [1]) read?
**A.** 16 µM (≈ 5.28 µg/mL)

**Q.** What about the MIC [2] of the same molecule?
**A.** 4 µM (≈ 1.32 µg/mL)

**Q.** What about the MIC (Mycobacterium kansasii [3]) of the same molecule?
**A.** 16 µM (≈ 5.28 µg/mL)

**Q.** And the MIC (Mycobacterium avium [4])?
**A.** 32 µM (≈ 10.6 µg/mL)

**Q.** What about the MIC (Mycobacterium kansasii [5]) of the same molecule?
**A.** 16 µM (≈ 5.28 µg/mL)

**Q.** And the MIC [6]?
**A.** 8 µM (≈ 2.64 µg/mL)

**Q.** And the MIC (Mycobacterium kansasii [7])?
**A.** 16 µM (≈ 5.28 µg/mL)

**Q.** And the MIC (Mycobacterium avium [8])?
**A.** 32 µM (≈ 10.6 µg/mL)

**Q.** `CCC(C)c1ccc(-n2c(=O)oc3cc(Cl)ccc3c2=O)cc1` (stereo not drawn) was tested. Which MIC (Mycobacterium kansasii [1]) did it give?
**A.** 8 µM (≈ 2.64 µg/mL)

**Q.** And the MIC [2]?
**A.** 4 µM (≈ 1.32 µg/mL)

**Q.** And the MIC (Mycobacterium kansasii [3])?
**A.** 8 µM (≈ 2.64 µg/mL)

**Q.** What about the MIC (Mycobacterium avium [4]) of the same molecule?
**A.** 8 µM (≈ 2.64 µg/mL)

**Q.** What about the MIC (Mycobacterium kansasii [5]) of the same molecule?
**A.** 8 µM (≈ 2.64 µg/mL)

**Q.** What about the MIC [6] of the same molecule?
**A.** 4 µM (≈ 1.32 µg/mL)

**Q.** What about the MIC (Mycobacterium kansasii [7]) of the same molecule?
**A.** 8 µM (≈ 2.64 µg/mL)

**Q.** And the MIC (Mycobacterium avium [8])?
**A.** 8 µM (≈ 2.64 µg/mL)

**Q.** What does the source list for `CC(C)(C)c1ccc(-n2c(=O)oc3cc(Cl)ccc3c2=O)cc1`?
**A.** MIC (Mycobacterium kansasii [1]): 8 µM (≈ 2.64 µg/mL); MIC [2]: 4 µM (≈ 1.32 µg/mL); MIC (Mycobacterium kansasii [3]): 8 µM (≈ 2.64 µg/mL); MIC (Mycobacterium avium [4]): 8 µM (≈ 2.64 µg/mL); MIC (Mycobacterium kansasii [5]): 8 µM (≈ 2.64 µg/mL); MIC [6]: 4 µM (≈ 1.32 µg/mL); MIC (Mycobacterium kansasii [7]): 16 µM (≈ 5.28 µg/mL); MIC (Mycobacterium avium [8]): 4 µM (≈ 1.32 µg/mL)

**Q.** Which MIC (Mycobacterium kansasii [1]) does the source give for `CC(C)(C)c1ccc(-n2c(=O)oc3cc(Cl)ccc3c2=S)cc1` here?
**A.** 4 µM (≈ 1.38 µg/mL)

**Q.** And the MIC [2]?
**A.** 2 µM (≈ 0.692 µg/mL)

**Q.** And the MIC (Mycobacterium kansasii [3])?
**A.** 2 µM (≈ 0.692 µg/mL)

**Q.** And the MIC (Mycobacterium avium [4])?
**A.** 8 µM (≈ 2.77 µg/mL)

**Q.** What about the MIC (Mycobacterium kansasii [5]) of the same molecule?
**A.** 4 µM (≈ 1.38 µg/mL)

**Q.** What about the MIC [6] of the same molecule?
**A.** 2 µM (≈ 0.692 µg/mL)

**Q.** And the MIC (Mycobacterium kansasii [7])?
**A.** 8 µM (≈ 2.77 µg/mL)

**Q.** What about the MIC (Mycobacterium avium [8]) of the same molecule?
**A.** 4 µM (≈ 1.38 µg/mL)

**Q.** Which MIC (Mycobacterium kansasii [1]) does the source give for `NNC(=O)c1ccncc1` [ISONIAZID] here?
**A.** 8 µM (≈ 1.1 µg/mL)

**Q.** And the MIC [2]?
**A.** 0.5 µM (≈ 0.0686 µg/mL)

**Q.** What about the MIC (Mycobacterium kansasii [3]) of the same molecule?
**A.** 8 µM (≈ 1.1 µg/mL)

**Q.** And the MIC (Mycobacterium avium [4])?
**A.** > 250 µM

**Q.** What about the MIC (Mycobacterium kansasii [5]) of the same molecule?
**A.** > 250 µM

**Q.** And the MIC [6]?
**A.** 0.5 µM (≈ 0.0686 µg/mL)

**Q.** What about the MIC (Mycobacterium kansasii [7]) of the same molecule?
**A.** > 250 µM

**Q.** And the MIC (Mycobacterium avium [8])?
**A.** > 250 µM
